ChEMBL document CHEMBL1671778, “Synthesis and serotonin transporter activity of 1,3-bis(aryl)-2-nitro-1-propenes as a new class of anticancer agents” (Bioorg Med Chem, 2011)
Activity calls are given as the source filed them. The calls are words filed in the database; no cut-off is given here.

What was measured:
[1] = molecular target: T1, Sodium-dependent serotonin transporter (Homo sapiens, UniProt P31645); details: HEK293, at 1 µM
Target sequence in this assay (P31645 whole entry, looked up): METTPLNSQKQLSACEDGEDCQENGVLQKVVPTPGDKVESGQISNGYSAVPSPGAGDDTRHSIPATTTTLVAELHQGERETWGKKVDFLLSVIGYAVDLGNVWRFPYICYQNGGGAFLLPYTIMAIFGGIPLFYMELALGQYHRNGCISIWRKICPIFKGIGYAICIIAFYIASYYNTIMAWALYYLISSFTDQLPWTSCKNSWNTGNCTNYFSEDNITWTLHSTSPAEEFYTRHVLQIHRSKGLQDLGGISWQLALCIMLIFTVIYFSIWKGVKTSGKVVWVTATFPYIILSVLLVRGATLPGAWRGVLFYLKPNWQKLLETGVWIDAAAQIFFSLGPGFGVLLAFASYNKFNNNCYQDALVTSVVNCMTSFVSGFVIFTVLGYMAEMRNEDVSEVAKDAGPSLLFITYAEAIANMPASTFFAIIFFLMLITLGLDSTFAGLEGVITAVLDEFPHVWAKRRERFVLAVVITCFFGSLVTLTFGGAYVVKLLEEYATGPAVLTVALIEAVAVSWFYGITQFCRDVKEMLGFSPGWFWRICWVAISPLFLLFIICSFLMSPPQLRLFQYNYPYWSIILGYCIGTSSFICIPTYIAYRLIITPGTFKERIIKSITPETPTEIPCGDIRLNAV

[2] = Induction of apoptosis in human chemosensitive MUTU-I cells assessed as formation of apoptotic bodies by propidium iodide FACS analysis; assay type: functional, cell-based
SH-SY5Y [3] = experiment: Antiproliferative activity against human SH-SY5Y cells after 24 hrs Alamar blue assay; assay type: functional, cell-based
In short: (§1)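 Alamar Blue viability: 1-5x10^4 cells/well treated 24 h, then Alamar Blue (pre-warmed) 4-6 h at 37 °C in the dark. Fluorescence read at 590 nm (excitation 544 nm), background of medium plus dye subtracted, untreated cells = 100% viability. Miconazole 10 µM as cell-death control. Range 1 µM-1 mM, triplicate on two independent days. pEC50 from non-linear sigmoidal regression.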

HEK293 [4] = experiment: Cytotoxicity against human HEK293 cells assessed as decrease in cell viability after 48 hrs neutral red dye assay; assay type: functional, cell-based; details: HEK293, 48 h
In short: (§2)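 5x10^4 cells/well grown to sub-confluence (24-36 h), then exposed to compound 48 h. Neutral red dye 3+1 h, solubilised in 50% ethanol/1% acetic acid, absorbance 540 nm (690 nm background). Viability as percent of vehicle-treated cells; pEC50 by non-linear sigmoidal regression over 4 concentrations, triplicate on two independent days. Controls 30 mM sodium azide, 2% Triton-X. HEK293-hSERT cells kept in Geneticin, used up to 30 passages.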

HEK293 [5] = experiment: Cytotoxicity against human HEK293 cells expressing human SERT assessed as decrease in cell viability after 48 hrs neutral red dye assay; assay type: functional, cell-based; details: HEK293, 48 h
In short: as §2

PBMC = experiment: Cytotoxicity against human PBMC cells assessed as decrease in cell viability 10 or 50 uM after 24 hrs Alamar blue assay; assay type: cell-based
In short: (§3)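 1-5x10^4 cells/200 µl given 10 or 50 µM for 24 h (MUTU-I, MDA-MB231, PBMC) or […]. Alamar Blue at 37 °C in the dark 4-6 h, then fluorescence read with 544/590 nm. Media-only background subtracted; untreated cells set as 100% viability. Mean of six points (triplicate, two independent days). PBMCs from a healthy donor, isolated by ficoll density separation.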

DG-75 [6] = experiment: Cytotoxicity against human chemoresistant DG75 cells expressing SERT assessed as decrease in cell viability 10 or 50 uM after 72 hrs Alamar blue assay; assay type: functional, cell-based
In short: as §3

MDA-MB-231 = experiment: Cytotoxicity against human MDA-MB-231 cells assessed as decrease in cell viability 10 or 50 uM after 24 hrs Alamar blue assay; assay type: functional, cell-based
In short: as §3

DG-75 [7] = experiment: Antiproliferative activity against human DG75 cells after 24 hrs Alamar blue assay; assay type: functional, cell-based; details: DG-75, 24 h
In short: as §1

[8] = molecular target: T1, Sodium-dependent serotonin transporter; details: HEK293, at 100 µM
Target sequence in this assay (P31645 whole entry, looked up): as above

[9] = molecular target: T1, Sodium-dependent serotonin transporter; experiment: Inhibition of [3H]-serotonin reuptake at human SERT expressed in HEK293 cells after 15 to 20 mins by fluorescence neurotransmitter transporter assay; assay type: cell-based
Target sequence in this assay (P31645 whole entry): as the sequence (P31645 whole entry, looked up) above

DG-75 [10] = experiment: Induction of apoptosis in human chemoresistant DG75 cells assessed as formation of apoptotic bodies by propidium iodide FACS analysis; assay type: functional, cell-based
SH-SY5Y [11] = experiment: Cytotoxicity against human SH-SY5Y cells expressing human SERT assessed as decrease in cell viability after 48 hrs neutral red dye assay; assay type: functional, cell-based
[12] = Cytotoxicity against human chemosensitive MUTU-I cells expressing SERT assessed as decrease in cell viability 10 or 50 uM after 24 hrs Alamar blue assay
MUTU-I [13] = experiment: Induction of apoptosis in human chemosensitive MUTU-I cells assessed as chromatin condensation and membrane bledding at 10 uM after 4 hrs; assay type: functional, cell-based
In short: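 Cells at 3x10^5 cells/mL exposed for 4 h or 8 h. 150 µl aliquots were cytocentrifuged onto slides (500 ×g, 2 min), air-dried, methanol-fixed, and stained with eosin Y and methylene blue. Morphology was examined by light microscopy at 60x.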

MUTU-I [14] = experiment: Induction of apoptosis in human chemosensitive MUTU-I cells assessed as induction of PARP cleavage at 10 uM after 4 hrs; assay type: functional, cell-based
In short: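 PARP cleavage by Western blot: 5x10^6 cells pelleted (500 ×g, 5 min), washed, and lysed in Laemmli buffer with protease inhibitors. Lysates run on 8% SDS-PAGE, transferred to PVDF, and probed with anti-PARP detecting full-length 113 kDa and cleaved 85 kDa forms. HRP secondary antibody, chemiluminescence detection.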

MUTU-I [15] = experiment: Induction of apoptosis in human chemosensitive MUTU-I cells assessed as caspase 3/7 activation at 10 uM after 4 hrs; assay type: functional, cell-based

| Compound | inhibition [1] [%] | EC50 [2] [µM] | EC50 (SH-SY5Y [3]) [µM] | EC50 (HEK293 [4]) [µM] | EC50 (HEK293 [5]) [µM] | Activity (PBMC) | Activity (DG-75 [6]) | EC50 (DG-75 [6]; DG-75, 72 h) [µM] | Activity (MDA-MB-231) | EC50 (DG-75 [7]) [µM] | inhibition [8] [%] | IC50 [9] [µM] | EC50 (DG-75 [10]) [µM] | EC50 (SH-SY5Y [11]) [µM] | IC50 [12] [µM] | Activity (MUTU-I [13]) | Activity (MUTU-I [14]) | Activity (MUTU-I [15]) |
| --- | --- | --- | --- | --- | --- | --- | --- | --- | --- | --- | --- | --- | --- | --- | --- | --- | --- | --- |
| CSc1ccc(CC(Cc2ccc(SC)cc2)NC=O)cc1 | 5 | 13 | 31.6 | > 10000 | 100 | Non-toxic | Active | 31.6 | Active | 5010 | 85 | 15.7 | 10 | 31.6 | – | – | – | – |
| CC(=O)O[C@H]1C(=O)[C@@]2(C)[C@H]([C@H](OC(=O)c3ccccc3)[C@]3(O)C[C@H](OC(=O)[C@H](O)[C@@H](NC(=O)c4ccccc4)c4ccccc4)C(C)=C1C3(C)C)[C@]1(OC(C)=O)CO[C@@H]1C[C@@H]2O [PACLITAXEL] | – | – | – | – | – | – | – | – | – | – | – | – | – | – | 0.01 | inactive | inactive | inactive |
